Assay results reported in ChEMBL document CHEMBL1135628, “Potent and long-acting corticotropin releasing factor (CRF) receptor 2 selective peptide competitive antagonists” (J Med Chem, 2002).

Experiments:
[1] = target: T1, Corticotropin-releasing factor receptor 1 (Homo sapiens, UniProt P34998); experiment: Inhibition of recombinant corticotropin releasing factor receptor 1 assayed using nonselective [125I]-labeled agonist [Tyr0,Glu1,Nle17]-sauvagine
T1 sequence (P34998 whole entry): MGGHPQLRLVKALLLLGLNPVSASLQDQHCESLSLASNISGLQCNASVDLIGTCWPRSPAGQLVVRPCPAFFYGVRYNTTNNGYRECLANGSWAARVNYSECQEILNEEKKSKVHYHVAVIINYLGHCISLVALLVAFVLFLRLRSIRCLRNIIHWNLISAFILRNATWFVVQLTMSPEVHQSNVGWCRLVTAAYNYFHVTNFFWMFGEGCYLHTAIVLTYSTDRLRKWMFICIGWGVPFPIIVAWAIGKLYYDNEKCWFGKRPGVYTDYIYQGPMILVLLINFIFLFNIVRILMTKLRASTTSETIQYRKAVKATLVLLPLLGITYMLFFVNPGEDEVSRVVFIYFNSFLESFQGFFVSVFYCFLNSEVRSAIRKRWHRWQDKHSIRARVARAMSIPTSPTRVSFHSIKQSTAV
Summary of the method: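 Crude plasma membranes from stable CHO lines expressing hCRF1 or mCRF2β, stored in 10% sucrose at -80 °C. Incubated 90 min at room temperature, then washed and filtered. IC50 taken from one representative assay, repeated at least twice.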

[2] = target: Corticotropin-releasing factor receptor 2 (Mus musculus) (UniProt Q60748); experiment: Inhibition of recombinant mouse corticotropin releasing factor receptor 2 beta (CRF2beta) assayed using nonselective [125I]-labeled agonist [Tyr0,Glu1,Nle17]-sauvagine as radioligand
Corticotropin-releasing factor receptor 2 (Mus musculus), sequence (Q60748 whole entry, looked up): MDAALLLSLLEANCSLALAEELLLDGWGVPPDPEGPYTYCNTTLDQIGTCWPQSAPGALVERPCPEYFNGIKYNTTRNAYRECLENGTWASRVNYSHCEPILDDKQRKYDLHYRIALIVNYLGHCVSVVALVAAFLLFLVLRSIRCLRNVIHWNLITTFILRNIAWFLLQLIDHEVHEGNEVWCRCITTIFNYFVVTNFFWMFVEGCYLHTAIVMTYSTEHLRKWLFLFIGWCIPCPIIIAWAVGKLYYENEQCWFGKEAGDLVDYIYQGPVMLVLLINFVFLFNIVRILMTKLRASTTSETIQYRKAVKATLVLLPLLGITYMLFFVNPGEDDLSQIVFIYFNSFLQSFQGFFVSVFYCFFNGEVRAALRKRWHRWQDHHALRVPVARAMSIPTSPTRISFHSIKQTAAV

| IC50 [1] [nM] | IC50 [2] [nM] | SMILES |
| --- | --- | --- |
| > 500 | 81 | CCCC[C@H](NC(=O)[C@H](CCCCN)NC(=O)[C@H](CCCN=C(N)N)NC(=O)[C@H](CC(C)C)NC(=O)[C@](C)(CC(C)C)NC(=O)[C@H](Cc1c[nH]cn1)NC(=O)[C@@H](Cc1ccccc1)NC(=O)[C@H](CO)NC(=O)[C@H](CC(C)C)NC(=O)[C@H](CC(=O)O)NC(C)=O)C(=O)N[C@H](C(=O)N[C@@H](CCC(=O)O)C(=O)N[C@H](C(=O)N[C@@H](CCC(=O)O)C(=O)N[C@@H](CCCCN)C(=O)N[C@@H](CCC(N)=O)C(=O)N[C@@H](CCC(=O)O)C(=O)N[C@@H](CCCCN)C(=O)N[C@@H](CCC(=O)O)C(=O)N[C@@H](CCCCN)C(=O)N[C@@H](CCC(N)=O)C(=O)N[C@@H](CCC(N)=O)C(=O)N[C@H]1CCC(=O)NCCCC[C@@H](C(=O)N[C@@H](CCCN=C(N)N)C(=O)N[C@@H](CC(C)C)C(=O)N[C@@H](CC(C)C)C(=O)N[C@@H](CC(C)C)C(=O)N[C@@H](CC(=O)O)C(=O)N[C@@](C)(CC(C)C)C(=O)N[C@H](C(N)=O)[C@@H](C)CC)NC(=O)[C@H](CC(N)=O)NC(=O)[C@H](C)NC1=O)[C@@H](C)CC)[C@@H](C)CC |
| 3.4 | 0.51 | CCCC[C@H](NC(=O)[C@H](CCCCN)NC(=O)[C@H](CCCN=C(N)N)NC(=O)[C@H](CC(C)C)NC(=O)[C@](C)(CC(C)C)NC(=O)[C@H](Cc1c[nH]cn1)NC(=O)[C@@H](Cc1ccccc1)NC(=O)[C@H](CO)NC(=O)[C@H](CC(C)C)NC(=O)[C@H](CC(=O)O)NC(C)=O)C(=O)N[C@H](C(=O)N[C@@H](CCC(=O)O)C(=O)N[C@H](C(=O)N[C@@H](CCC(=O)O)C(=O)N[C@@H](CCCCN)C(=O)N[C@@H](CCC(N)=O)C(=O)N[C@@H](CCC(=O)O)C(=O)N[C@@H](CCCCN)C(=O)N[C@@H](CCC(=O)O)C(=O)N[C@@H](CCCCN)C(=O)N[C@@H](CCC(N)=O)C(=O)N[C@@H](CCC(N)=O)C(=O)N[C@@H](C)C(=O)N[C@@H](C)C(=O)N[C@@H](CCC(N)=O)C(=O)N[C@@H](CC(N)=O)C(=O)N[C@@H](CCCN=C(N)N)C(=O)N[C@@H](CCCCNC(C)=O)C(=O)N[C@@H](CC(C)C)C(=O)N[C@@H](CC(C)C)C(=O)N[C@@H](CC(=O)O)C(=O)N[C@@](C)(CC(C)C)C(=O)N[C@H](C(N)=O)[C@@H](C)CC)[C@@H](C)CC)[C@@H](C)CC |
| 5.9 | 0.61 | CCCC[C@H](NC(=O)[C@H](CCCCN)NC(=O)[C@H](CCCN=C(N)N)NC(=O)[C@H](CC(C)C)NC(=O)[C@](C)(CC(C)C)NC(=O)[C@H](Cc1c[nH]cn1)NC(=O)[C@@H](Cc1ccccc1)NC(=O)[C@H](CO)NC(=O)[C@H](CC(C)C)NC(=O)[C@H](CC(=O)O)NC(C)=O)C(=O)N[C@H](C(=O)N[C@@H](CCC(=O)O)C(=O)N[C@H](C(=O)N[C@@H](CCC(=O)O)C(=O)N[C@@H](CCCCN)C(=O)N[C@@H](CCC(N)=O)C(=O)N[C@@H](CCC(=O)O)C(=O)N[C@@H](CCCCN)C(=O)N[C@@H](CCC(=O)O)C(=O)N[C@@H](CCCCN)C(=O)N[C@@H](CCC(N)=O)C(=O)N[C@@H](CCC(N)=O)C(=O)N[C@@H](C)C(=O)N[C@@H](C)C(=O)N[C@H]1CCC(=O)NCCCC[C@@H](C(=O)N[C@@H](CC(C)C)C(=O)N[C@@H](CC(C)C)C(=O)N[C@@H](CC(=O)O)C(=O)N[C@@](C)(CC(C)C)C(=O)N[C@H](C(N)=O)[C@@H](C)CC)NC(=O)[C@H](CCCN=C(N)N)NC(=O)[C@H](CC(N)=O)NC1=O)[C@@H](C)CC)[C@@H](C)CC |
